Laboratory results as given in ChEMBL document CHEMBL5715941, “AZD1152, a selective inhibitor of Aurora B kinase, inhibits human tumor xenograft growth by inducing apoptosis” (Clin Cancer Res, 2007).
Calls of active or inactive are those of the source.

Experiments:
[1] = system: SW-620; assay: Induction of polyploidy in human SW620 cells at 300 nmol/L incubated for 48 hrs by flow cytometry analysis; format: functional, cell-based
In short: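 SW620 cells were grown in L-15 with 10% heat-inactivated FCS at 37°C without CO2. They were exposed to AZD1152-HQPA for 0, 24 or 48 h, fixed in 70% ethanol at −20°C overnight, stained with propidium iodide (10 µg/mL) plus RNase (100 µg/mL), and DNA content was read by flow cytometry.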

[2] = system: SW-620; assay: Antitumor activity against human SW620 cells xenografted in Swiss nude mouse assessed as inhibition in PhH3 level at 2.5 mg/kg/day, sc measured over 48 hrs by flow cytometry analysis relative to control; format: functional
In short: (§1)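 Male nude mice with palpable s.c. SW620 tumors (n = 4/group) received AZD1152 (0.5-150 mg/kg/d) or vehicle by constant 48-h s.c. mini-pump infusion. Tumors were then excised, fixed and disaggregated. Flow cytometry with propidium iodide gave DNA content (2N, 4N, >4N), and rabbit anti-PhH3 with fluorescein anti-rabbit IgG gave PhH3-positive cells (%).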

[3] = system: SW-620; assay: Antitumor activity against human SW620 cells xenografted in Swiss nude mouse assessed as inhibition in PhH3 level at 10 to 150 mg/kg/day, sc measured over 48 hrs by flow cytometry analysis relative to control; format: functional; details: dose 10-150 mg/kg/day; in short: as §1
[4] = system: SW-620; assay: Antitumor activity against human SW620 cells xenografted in Swiss nude mouse assessed as accumulation in proportion of 2N DNA content at 70 mg/kg/day, sc over 48 hrs by flow cytometry analysis relative to control; format: functional; in short: as §1
[5] = system: SW-620; assay: Antitumor activity against human SW620 cells xenografted in Swiss nude mouse assessed as accumulation in proportion of 4N DNA content at 70 mg/kg/day, sc over 48 hrs by flow cytometry analysis relative to control; format: functional; in short: as §1
[6] = system: SW-620; assay: Antitumor activity against human SW620 cells xenografted in Swiss nude mouse assessed as increase in large multinucleated cells at 70 mg/kg/day, sc over 48 hrs by H&E staining method; format: functional, organism-based
In short: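 Male nude mice bearing SW620 tumors (n = 4/group) had 48-h s.c. mini-pump infusion of AZD1152 (70 mg/kg/d) or vehicle. Excised tumor sections were stained with H&E, or immunostained for PhH3 Ser10 with rabbit polyclonal antibody, HRP-polymer detection and hematoxylin counterstain.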

[7] = system: SW-620; assay: Antitumor activity against human SW620 cells xenografted in immunodeficient Swiss athymic mouse assessed as maximum inhibition of tumor volume at 150 mg/kg/day, sc for 48 hrs on days 7 to 9 and measured on day 23 relative to control; format: functional; details: SW-620, 408 h, time 17 day
In short: (§2)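 Male Swiss athymic nude mice, 8-12 wk; tumor cells (1×10^6-1×10^7, 50:50 Matrigel) implanted s.c. on flank. Randomized (n = 8-11) at 0.2-0.5 cm3. AZD1152 in Tris buffer pH 9, or vehicle (0.3 mol/L Tris), by 48-h s.c. osmotic mini-pump infusion (two 24-h pumps in sequence). Caliper volumes up to 3×/week; growth inhibition from change in control vs treated volume; one-tailed t test.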

[8] = system: SW-620; assay: Antitumor activity against human SW620 cells xenografted in immunodeficient Swiss athymic mouse assessed as maximum inhibition of tumor volume at 25 mg/kg/day, sc for 48 hrs on days 7 to 9 and measured on day 14 relative to control; format: functional; details: SW-620, 192 h, time 8 day; in short: as §2
[9] = system: SW-620; assay: Antitumor activity against human SW620 cells xenografted in immunodeficient Swiss athymic mouse assessed as inhibition of tumor volume at 25 mg/kg/day, ip for 4 days on days 6 to 9 and measured on day 24 relative to control; format: functional; details: SW-620, 456 h, time 19 day
In short: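 Male Swiss nude mice bearing s.c. flank SW620 xenografts (cells in Matrigel), randomized (n = 8-11) at 0.2-0.3 cm3. AZD1152 in Tris buffer pH 9, or vehicle, given as a once-daily i.v. or i.p. bolus. Caliper volumes up to 3×/week; inhibition from change in control vs treated volume; one-tailed t test.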

[10] = system: COLO 205; assay: Antitumor activity against human COLO 205 cells xenografted in immunodeficient Swiss athymic mouse assessed as inhibition of tumor volume at 150 mg/kg/day, sc for 48 hrs on days 5 to 7 and measured on day 21 relative to control; format: functional; details: COLO 205, 408 h, time 17 day; in short: as §2
[11] = system: A549; assay: Antitumor activity against human A549 cells xenografted in immunodeficient Swiss athymic mouse assessed as inhibition of tumor volume at 150 mg/kg/day, sc for 48 hrs on days 13 to 15 and measured on day 29 relative to control; format: functional; details: A549, 408 h, time 17 day; in short: as §2
[12] = system: A549; assay: Antitumor activity against human A549 cells xenografted in immunodeficient Swiss athymic mouse assessed as inhibition of tumor volume at 25 mg/kg/day, sc for 48 hrs on days 13 to 15 and measured on day 29 relative to control; format: functional; details: A549, 408 h, time 17 day; in short: as §2
[13] = system: Calu-6; assay: Antitumor activity against human Calu-6 cells xenografted in immunodeficient Swiss athymic mouse assessed as inhibition of tumor volume at 150 mg/kg/day, sc for 48 hrs on days 20 to 22 and measured on day 41 relative to control; format: functional; details: Calu-6, 528 h, time 22 day; in short: as §2
[14] = system: SW-620; assay: Antitumor activity against human SW620 cells xenografted in nude athymic rat assessed as tumor growth inhibition at 25 mg/kg/day, iv for 4 consecutive days and measured at 8 day relative to control; format: functional; details: SW-620, 192 h
In short: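 Male nude rats with established SW620 xenografts, randomized at 0.5-1 cm3, received vehicle or AZD1152 (25 mg/kg, in Tris pH 9) as a once-daily i.v. bolus for 4 consecutive days. Tumor volume was measured by caliper (n = 10); growth inhibition relative to vehicle.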

[15] = system: SW-620; assay: Antitumor activity against human SW620 cells xenografted in nude athymic rat assessed as high degree of pleomorphism at 25 mg/kg/day, iv for 4 consecutive days and measured on 5 day by H&E staining based immunohistochemistry analysis; format: functional, organism-based
In short: (§3)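 Nude rats bearing SW620 tumors were dosed i.v. with AZD1152 at 25 mg/kg/d or with vehicle on days 1-4. Subgroups (n = 3) were killed at set days. Tumor and bone marrow sections were H&E-stained and examined histologically.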

[16] = system: SW-620; assay: Antitumor activity against human SW620 cells xenografted in nude athymic rat assessed as morphologic change at 25 mg/kg/day, iv for 4 consecutive days and measured on 5 day by H&E staining based immunohistochemistry analysis; format: functional, organism-based; in short: as §3
[17] = system: SW-620; assay: Antitumor activity against human SW620 cells xenografted in nude athymic rat assessed as increase in cleaved caspase-3 at 25 mg/kg/day, iv for 4 consecutive days and measured on 9 day by H&E staining based immunohistochemistry analysis; format: functional, organism-based
In short: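 Nude rats bearing SW620 tumors received i.v. AZD1152 at 25 mg/kg/d or vehicle on days 1-4 (n = 3 per time point). Tumor sections were immunostained for cleaved caspase-3 (HRP polymer). The percentage area of brown staining per field was quantified by color-threshold image analysis over six fields per section at ×20.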

[18] = system: SW-620; assay: Antitumor activity against human SW620 cells xenografted in nude athymic rat assessed as normal appearance in bone marrow at 25 mg/kg/day, iv for 4 consecutive days and measured on 9 day by H&E staining based immunohistochemistry analysis; format: functional, organism-based; in short: as §3

Question: `CCN(CCCOc1ccc2c(Nc3cc(CC(=O)Nc4cccc(F)c4)[nH]n3)ncnc2c1)CCOP(=O)(O)O` [BARASERTIB] was tested. Which Activity [1] did it give?
Answer: The Activity was “Active”.

Question: And the inhibition in vivo at 2.5 mg/kg/day [2]?
Answer: Its inhibition in vivo at 2.5 mg/kg/day is 69%.

Question: And the “inhibition (INH)” value [3]?
Answer: The value was 77%.

Question: And the Activity [4]?
Answer: The Activity was 35%.

Question: And the Activity [5]?
Answer: The Activity was 56%.

Question: And the Activity [6]?
Answer: Its Activity is “Active”.

Question: What about the inhibition in vivo at 150 mg/kg/day [7] of the same compound?
Answer: The inhibition in vivo at 150 mg/kg/day was 87%.

Question: What about the inhibition in vivo at 25 mg/kg/day [8] of the same compound?
Answer: Its inhibition in vivo at 25 mg/kg/day is 65%.

Question: What about the inhibition in vivo at 25 mg/kg/day [9] of the same compound?
Answer: The inhibition in vivo at 25 mg/kg/day was 54%.

Question: What about the inhibition in vivo at 150 mg/kg/day [10] of the same compound?
Answer: Its inhibition in vivo at 150 mg/kg/day is 94%.

Question: And the inhibition in vivo at 150 mg/kg/day [11]?
Answer: The inhibition in vivo at 150 mg/kg/day was 69%.

Question: What about the inhibition in vivo at 25 mg/kg/day [12] of the same compound?
Answer: Its inhibition in vivo at 25 mg/kg/day is 36%.

Question: What about the inhibition in vivo at 150 mg/kg/day [13] of the same compound?
Answer: The inhibition in vivo at 150 mg/kg/day was 55%.

Question: What about the inhibition in vivo at 25 mg/kg/day [14] of the same compound?
Answer: The inhibition in vivo at 25 mg/kg/day was 93%.

Question: And the Activity [15]?
Answer: Its Activity is “Active”.

Question: What about the Activity [16] of the same compound?
Answer: The Activity was “Active”.

Question: What about the Activity [17] of the same compound?
Answer: The Activity was “Active”.

Question: And the Activity [18]?
Answer: Its Activity is “inactive”.
